Measurements of several laboratories.
Compare with care: the assays were run in different laboratories.
Target: Cytochrome P450 2C19 (CYP2C19, Homo sapiens, UniProt P33261)
Effect on: enzyme activity
Mode: inhibitor

Compound | assay | system | conditions | measurement | result
COc1ccc(Oc2ccc(CN(Cc3ccccc3)Cc3cnc4nc(N)nc(N)c4n3)cc2)cc1 | luciferase | – | 10 µM | inhibition | 102%
C[C@@H](c1ccc2nccn2c1)n1nnc2ncc(-c3cnn(C)c3)nc21 | – | human, liver microsomes | pH 7.4 | IC50 | 100 µM
N=C(N)N1CC=C(c2coc(C(=O)Nc3ccc(C4=CCN(C(=N)N)CC4)c(F)c3)c2)CC1 | – | liver microsomes | 10 µM | inhibition | 2.2%
Nc1nc(N)c2nc(CNc3ccc(C(=O)N4CCC(C(=O)O)CC4)cc3)cnc2n1 | luciferase | – | 10 µM | inhibition | -18.1%
N=C(N)NCc1ccc(NC(=O)C23CCC(C(=O)Nc4ccc(C5=CCN(C(=N)N)CC5)cc4)(CC2)CC3)cc1 | – | liver microsomes | 10 µM | inhibition | 28.6%
C=CC(=O)Nc1cc(Nc2nccc(Nc3cc(Cl)c(F)cc3C(C)(C)O)n2)c(OC)cc1N1CC[C@@H](N(C)C)C1 | – | human, liver microsomes | 10 µM | inhibition | < 20%
CCc1cc(/C(C)=N/OCc2ccc(C3CCCCC3)c(C(F)(F)F)c2)ccc1CN1CC(C(=O)O)C1 | – | human, liver microsomes | 100 µM, 20 min | inhibition | 9.4%
CCN(Cc1cnc2nc(N)nc(N)c2n1)c1ccc(C(=O)N2CCC(C(=O)OC)CC2)cc1 | luciferase | – | 10 µM | inhibition | -11.1%
O=C(Nc1c2c(cc3c1CCC3)CCC2)NS(=O)(=O)/C=C/c1nccs1 | – | human, liver microsomes | 2 µM, pH 7.4 | inhibition | 8.8%
